pEC50, pIC50: −log10 of the molar value.
Key:
[1] = system: Pseudomonas aeruginosa; experiment: Antibacterial activity against Pseudomonas aeruginosa ATCC 10145 after 24 hrs by bacterial proliferation assay; format: functional, organism-based; conditions: ATCC 10145, 24 h
In short: (§1)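 Bacterial growth inhibition in liquid culture. The highest concentration tested was 100 µM. The mean was back-calculated from the average log value. Values above the top concentration were set 0.1 log unit higher.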

[2] = system: Staphylococcus aureus; experiment: Antibacterial activity against methicillin-resistant Staphylococcus aureus ATCC BAA-44 after 6 to 8 hrs by bacterial proliferation assay; format: functional, organism-based; conditions: Staphylococcus aureus, ATCC BAA-44
[3] = system: Staphylococcus aureus; experiment: Antibacterial activity against Staphylococcus aureus ATCC 25923 after 6 to 8 hrs by bacterial proliferation assay; format: functional, organism-based
[4] = Inhibition of refolded MDH (unknown origin) preincubated with Escherichia coli GroEL/GroES for 45 mins in absence of compound followed by compound addition and measured for 20 to 35 mins by spectrometric analysis
[5] = target: T1, E. coli GroEL/ES (Escherichia coli, UniProt P0A6F5); experiment: Inhibition of Escherichia coli GroEL expressed in Escherichia coli DH5alpha/Escherichia coli GroES expressed in Escherichia coli BL21 (DE3) assessed as reduction in GroEL/GroES-mediated denatured MDH refolding after 20 to 40 mins by spectrometric analysis
T1 sequence (P0A6F5 whole entry, looked up): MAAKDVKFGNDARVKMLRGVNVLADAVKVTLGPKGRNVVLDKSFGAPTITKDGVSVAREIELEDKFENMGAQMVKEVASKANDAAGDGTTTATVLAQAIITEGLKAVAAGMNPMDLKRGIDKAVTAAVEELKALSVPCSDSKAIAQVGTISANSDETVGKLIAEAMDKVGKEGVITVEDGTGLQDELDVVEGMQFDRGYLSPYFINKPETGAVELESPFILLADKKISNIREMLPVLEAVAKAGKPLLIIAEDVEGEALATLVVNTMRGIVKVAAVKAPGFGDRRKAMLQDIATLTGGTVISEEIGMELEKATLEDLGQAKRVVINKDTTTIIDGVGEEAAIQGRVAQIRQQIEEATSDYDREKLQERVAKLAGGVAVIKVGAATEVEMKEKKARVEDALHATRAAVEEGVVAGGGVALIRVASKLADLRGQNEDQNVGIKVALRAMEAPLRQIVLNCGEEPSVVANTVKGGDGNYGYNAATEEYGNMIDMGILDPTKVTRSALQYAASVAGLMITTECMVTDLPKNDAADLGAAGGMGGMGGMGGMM
In short: (§2)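 Uses E. coli GroEL/ES with a denatured MDH or rhodanese reporter. GroEL first forms a binary complex with the denatured reporter. Refolding is started by adding ATP and GroES, then reporter enzyme activity is read. DMSO is the negative control. IC50 values from replicate curves are log-averaged after ROUT outlier screening.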

[6] = system: Klebsiella pneumoniae; experiment: Antibacterial activity against Klebsiella pneumoniae ATCC 13883 after 6 to 8 hrs by bacterial proliferation assay; format: functional, organism-based; in short: as §1
[7] = target: T2, Thiosulfate sulfurtransferase (Homo sapiens, UniProt Q16762); experiment: Inhibition of refolded rhodanese (unknown origin) preincubated with Escherichia coli GroEL/GroES for 60 mins in absence of compound followed by compound addition by spectrometric analysis
T2 sequence (Q16762 whole entry): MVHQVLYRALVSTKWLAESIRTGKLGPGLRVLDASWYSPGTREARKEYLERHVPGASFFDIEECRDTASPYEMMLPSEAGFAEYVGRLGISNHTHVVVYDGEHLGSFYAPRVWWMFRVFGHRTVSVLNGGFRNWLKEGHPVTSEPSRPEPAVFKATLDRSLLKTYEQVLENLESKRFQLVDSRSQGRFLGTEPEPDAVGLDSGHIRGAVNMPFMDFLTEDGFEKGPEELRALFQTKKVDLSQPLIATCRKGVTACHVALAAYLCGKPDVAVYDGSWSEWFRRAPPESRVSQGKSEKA

[8] = system: Acinetobacter baumannii; experiment: Antibacterial activity against Acinetobacter baumannii ATCC 19606 after 24 hrs by bacterial proliferation assay; format: functional, organism-based; conditions: ATCC 19606 = CIP 70.34 = JCM 6841, 24 h; in short: as §1
[9] = Cytotoxicity against human THLE3 cells assessed as reduction in cell viability after 48 hrs by Alamar Blue reporter assay; conditions: 48 h
[10] = system: Enterococcus faecium; experiment: Antibacterial activity against Enterococcus faecium ATCC 19434 after 24 hrs by bacterial proliferation assay; format: functional, organism-based; conditions: ATCC 19434, 24 h
[11] = target: T1, E. coli GroEL/ES; experiment: Inhibition of Escherichia coli GroEL expressed in Escherichia coli DH5alpha/Escherichia coli GroES expressed in Escherichia coli BL21 (DE3) assessed as reduction in GroEL/GroES-mediated denatured rhodanese refolding after 45 mins by spectrometric analysis; in short: as §2
[12] = system: HEK293; experiment: Cytotoxicity against HEK293 cells assessed as reduction in cell viability after 48 hrs by Alamar Blue reporter assay; conditions: human, hek293, 48 h
[13] = system: Enterobacter cloacae; experiment: Antibacterial activity against Enterobacter cloacae subsp. cloacae ATCC 13047 after 24 hrs by bacterial proliferation assay; format: functional, organism-based; conditions: subsp. cloacae ATCC 13047, 24 h; in short: as §1
[14] = target: HSP60/HSP10 (Homo sapiens, UniProt P10809); experiment: Inhibition of human N-terminal octa-His-tagged HSP60 expressed in Escherichia coli Rosetta(DE3) pLysS/human HSP10 expressed in Escherichia coli Rosetta(DE3) assessed as reduction in HSP60/HSP10-mediated denatured MDH refolding after 40 to 60 mins by spectrometric analysis
HSP60/HSP10, sequence (P10809 whole entry): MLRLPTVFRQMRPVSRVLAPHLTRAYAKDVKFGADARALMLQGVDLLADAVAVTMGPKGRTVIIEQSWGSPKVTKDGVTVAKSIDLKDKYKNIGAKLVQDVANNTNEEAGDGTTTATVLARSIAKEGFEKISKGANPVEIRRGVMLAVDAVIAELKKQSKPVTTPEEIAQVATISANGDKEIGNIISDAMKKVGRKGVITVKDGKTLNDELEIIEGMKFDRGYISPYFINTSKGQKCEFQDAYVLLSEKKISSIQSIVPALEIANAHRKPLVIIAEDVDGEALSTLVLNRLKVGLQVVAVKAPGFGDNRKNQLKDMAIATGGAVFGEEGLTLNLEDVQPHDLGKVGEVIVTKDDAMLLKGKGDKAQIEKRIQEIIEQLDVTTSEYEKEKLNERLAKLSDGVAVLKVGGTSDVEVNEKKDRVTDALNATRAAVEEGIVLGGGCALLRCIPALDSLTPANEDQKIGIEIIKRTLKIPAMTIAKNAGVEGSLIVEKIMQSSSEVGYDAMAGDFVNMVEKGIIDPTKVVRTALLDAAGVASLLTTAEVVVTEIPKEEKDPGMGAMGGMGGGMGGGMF
HSP60/HSP10, sequence (P61604 whole entry, further chain): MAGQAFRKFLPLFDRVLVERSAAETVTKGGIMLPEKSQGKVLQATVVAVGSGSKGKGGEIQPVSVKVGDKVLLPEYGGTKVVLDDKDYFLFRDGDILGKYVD
In short: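 Human HSP60/10 refolding of denatured MDH, run the same way as the GroEL/ES-dMDH assay. A binary complex of chaperonin and denatured MDH is formed, and refolding is started with ATP and HSP10. MDH activity is the read-out. DMSO is the negative control. IC50 values from replicate curves are log-averaged after ROUT outlier screening.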

Row | SMILES | pEC50 [1] | pEC50 [2] | pEC50 [3] | pIC50 [4] | pIC50 [5] | pEC50 [6] | pIC50 [7] | pEC50 [8] | CC50 [9] [µM] | pEC50 [10] | pIC50 [11] | CC50 [12] [µM] | pEC50 [13] | pIC50 [14]
1 | O=C(Nc1ccccc1)c1cccc(Br)c1 | < 4.00 | < 4.00 | < 4.00 | < 4.20 | < 4.00 | < 4.00 | < 4.00 | < 4.00 | > 100 | < 4.00 | < 4.00 | > 100 | < 4.00 | < 4.00
2 | O=C(Nc1ccc(Sc2nc3ccccc3s2)c(Cl)c1)c1cc(Br)ccc1O | < 4.00 | 6.77 | 6.92 | < 4.20 | 4.43 | < 4.00 | < 4.00 | < 4.00 | 14 | 4.82 | 4.96 | 45 | < 4.00 | < 4.00
3 | O=C(Nc1cccc(Cl)c1)c1cccc(Br)c1O | < 4.00 | 5.70 | 5.89 | < 4.20 | < 4.00 | < 4.00 | < 4.00 | < 4.00 | 16 | < 4.00 | < 4.00 | 32 | < 4.00 | < 4.00
4 | O=C(Nc1ccc(Sc2nc3ccccc3s2)c(Cl)c1)c1cccc(Br)c1 | < 4.00 | < 4.00 | < 4.00 | < 4.20 | < 4.00 | < 4.00 | < 4.00 | < 4.00 | 88 | < 4.00 | < 4.00 | > 100 | < 4.00 | < 4.00
5 | COc1ccc(Br)cc1C(=O)Nc1ccccc1 | < 4.00 | < 4.00 | < 4.00 | < 4.20 | < 4.00 | < 4.00 | < 4.00 | < 4.00 | > 100 | < 4.00 | < 4.00 | > 100 | < 4.00 | < 4.00
6 | COc1c(Br)cccc1C(=O)Nc1ccc(Sc2nc3ccccc3s2)c(Cl)c1 | < 4.00 | < 4.00 | < 4.00 | < 4.20 | < 4.00 | < 4.00 | < 4.00 | < 4.00 | > 100 | < 4.00 | < 4.00 | > 100 | < 4.00 | < 4.00
7 | CC1(C)S[C@@H]2[C@H](NC(=O)[C@H](N)c3ccccc3)C(=O)N2[C@H]1C(=O)O [AMPICILLIN] | < 4.00 | < 4.00 | 6.72 | < 4.20 | < 4.00 | < 4.00 | < 4.00 | < 4.00 | > 100 | 5.16 | < 4.00 | > 100 | < 4.00 | < 4.00
8 | COc1c(Br)cc(Br)cc1C(=O)Nc1ccccc1 | < 4.00 | < 4.00 | < 4.00 | < 4.20 | < 4.00 | < 4.00 | < 4.00 | < 4.00 | > 100 | < 4.00 | < 4.00 | > 100 | < 4.00 | < 4.00
9 | Cc1cc(C(C#N)c2ccc(Cl)cc2)c(Cl)cc1NC(=O)c1cc(I)cc(I)c1O (stereo not drawn) [CLOSANTEL] | < 4.00 | 6.33 | 6.33 | 5.21 | 5.66 | < 4.00 | < 4.00 | < 4.00 | 52 | 5.92 | 5.82 | 75 | < 4.00 | 5.60
10 | O=C(Nc1ccc(Sc2nc3ccccc3s2)cc1)c1cccc(Br)c1O | < 4.00 | 5.96 | 6.12 | < 4.20 | 4.48 | < 4.00 | < 4.00 | 4.92 | 36 | 4.96 | 4.85 | 71 | < 4.00 | 
11 | O=C(Nc1ccccc1)c1cc(Br)ccc1O | < 4.00 | 5.39 | 5.55 | < 4.20 | < 4.00 | 4.11 | < 4.00 | < 4.00 | 16 | < 4.00 | < 4.00 | 35 | < 4.00 | < 4.00
12 | COc1ccccc1C(=O)Nc1cccc(Cl)c1 | < 4.00 | < 4.00 | < 4.00 | < 4.20 | < 4.00 | < 4.00 | < 4.00 | < 4.00 | > 100 | < 4.00 | < 4.00 | > 100 | < 4.00 | < 4.00
13 | O=C(Nc1cccc(Cl)c1)c1ccccc1 | < 4.00 | < 4.00 | < 4.00 | < 4.20 | < 4.00 | < 4.00 | < 4.00 | < 4.00 | > 100 | < 4.00 | < 4.00 | > 100 | < 4.00 | < 4.00
14 | COc1ccccc1C(=O)Nc1ccc(Sc2nc3ccccc3s2)cc1 | < 4.00 | < 4.00 | < 4.00 | < 4.20 | < 4.00 | < 4.00 | < 4.00 | < 4.00 | > 100 | < 4.00 | < 4.00 | > 100 | < 4.00 | < 4.00
15 | O=C(Nc1cccc(Cl)c1)c1cccc(Br)c1 | < 4.00 | 4.17 | 4.33 | < 4.20 | < 4.00 | < 4.00 | < 4.00 | < 4.00 | 50 | < 4.00 | < 4.00 | 51 | < 4.00 | < 4.00
16 | O=C(Nc1ccc(Sc2nc3ccccc3s2)c(Cl)c1)c1ccccc1O | < 4.00 | 6.35 | 6.51 | < 4.20 | 4.38 | < 4.00 | < 4.00 | < 4.00 | 34 | 4.19 | 4.20 |  | < 4.00 | < 4.00
17 | O=C(Nc1ccc(Sc2nc3ccccc3s2)c(Cl)c1)c1ccccc1 | < 4.00 | < 4.00 | 4.37 | < 4.20 | < 4.00 | < 4.00 | < 4.00 | < 4.00 | 82 | < 4.00 | < 4.00 | 90 | < 4.00 | < 4.00
18 | CO[C@H]1/C=C/O[C@@]2(C)Oc3c(C)c(O)c4c(O)c(c(/C=N/N5CCN(C)CC5)c(O)c4c3C2=O)NC(=O)/C(C)=C\C=C\[C@H](C)[C@H](O)[C@@H](C)[C@@H](O)[C@@H](C)[C@H](OC(C)=O)[C@@H]1C [RIFAMPIN] | 5.11 | 6.64 | > 7.30 | < 4.20 | < 4.00 | 4.96 | < 4.00 | 5.89 |  | 6.89 | < 4.00 |  | 5.06 | < 4.00

Source: ChEMBL document CHEMBL4266041, “Hydroxybiphenylamide GroEL/ES Inhibitors Are Potent Antibacterials against Planktonic and Biofilm Forms of Staphylococcus aureus” (J Med Chem, 2018)
